The record followed here is ChEMBL document CHEMBL4138161, “Discovery of simplified sampangine derivatives as novel fungal biofilm inhibitors” (Eur J Med Chem, 2018).

SMILES strings stand for the structures. Values after ≈ are worked out from the molar mass of the structure shown. Active and inactive are the calls of the source. The rule behind the calls is not given here. A value given as a limit tells only on which side of the number the result lay.

One assay concerns Trichophyton rubrum. The assay is described as follows: Antifungal activity against Trichophyton rubrum Cmccftla after 24 hrs by spectrophotometric analysis. The class given is functional. An outline of the steps:
(§1)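 Broth microdilution in RPMI 1640, inoculum 5×10^3 CFU/mL, compounds from 6.4 mg/mL DMSO stocks, 35 ℃ for 24 h. Growth read as OD600; MIC80 taken as lowest concentration giving 80% growth inhibition. Triplicate.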

A further assay concerns Cryptococcus neoformans. The assay is described as follows: Antifungal activity against Cryptococcus neoformans 32609 after 24 hrs by spectrophotometric analysis. Conditions: Cryptococcus neoformans, 32609, 24 h. The assay is classed as functional. The essentials: as §1
The test system of assay [1] is Candida albicans. The assay can be described thus: Antifungal activity against fluconazole-resistant Candida albicans clinical isolate 1010 after 24 hrs by spectrophotometric analysis. The class given is functional. As to conditions: isolate 1010, 24 h. An outline of the steps:
(§2)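 Broth microdilution (MIC80) against fluconazole-resistant clinical C. albicans isolates from a Shanghai hospital. Strains were grown in YPD at 30 ℃. Compounds came from 6.4 mg/mL DMSO stocks and were tested over a concentration series on 5×10^3 CFU/mL inoculum in RPMI 1640 at 35 ℃ for 24 h. OD600 was read; MIC80 is the lowest concentration giving 80% growth inhibition. Done in triplicate.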

In a further assay the test system is Aspergillus fumigatus. The assay can be described thus: Antifungal activity against Aspergillus fumigatus 07544 after 24 hrs by spectrophotometric analysis. As to conditions: Aspergillus fumigatus, 07544, 24 h. The class given is functional. An outline of the steps: as §1
Assay [2] relates to Candida albicans. The assay is described as follows: Antifungal activity against fluconazole-resistant Candida albicans clinical isolate 103 after 24 hrs by spectrophotometric analysis. Conditions: isolate 103, 24 h. The assay is classed as functional. The essentials: as §2
For assay [3], the system named is Candida albicans. The assay is described as follows: Antifungal activity against fluconazole-resistant Candida albicans isolate Chang7 clinical isolate after 24 hrs by spectrophotometric analysis. The assay is classed as functional. As to conditions: isolate Chang7, 24 h. The essentials:
as §2

The next assay has as its system Candida parapsilosis. The assay can be described thus: Antifungal activity against Candida parapsilosis 22019 after 24 hrs by spectrophotometric analysis. The class given is functional. As to conditions: Lodderomyces parapsilosis, 22019, 24 h. An outline of the steps: as §1
The test system of assay [4] is Candida albicans. The assay can be described thus: Antifungal activity against Candida albicans infected in Sprague-Dawley rat vaginal infection model assessed as reduction in vaginal fungal burden at 1 mg/kg, administered intravaginally on day 1 to day 3 post fungal inoculation measured on day 4. The class given is functional, organism-based. An outline of the steps: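 Ovariectomized rats inoculated intravaginally with 0.1 mL of 1×10^7 CFU/mL C. albicans on days 10, 11 and 12 after surgery. Compound in saline with 1% DMSO (2, 4, 8 mg/mL) given intravaginally on days 1–3 post-inoculation. On day 4, 100 µL vaginal fluid plated on chloramphenicol SDA agar for CFU counts.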

The test system of a further assay is Nannizzia gypsea. The assay is described as follows: Antifungal activity against Microsporum gypseum Cmccfmza after 24 hrs by spectrophotometric analysis. The class given is functional. An outline of the steps:
as §1

The next assay relates to Nakaseomyces glabratus. The assay can be described thus: Antifungal activity against Candida glabrata 537 after 24 hrs by spectrophotometric analysis. The class given is functional. Conditions: Nakaseomyces glabratus, 537, 24 h. The essentials: as §1
For assay [5], the system named is Candida albicans. The assay can be described thus: Antibiofilm activity against Candida albicans assessed inhibition of biofilm formation at 1024 ug/ml. The class given is functional.
Assay [6] has as its system Candida albicans. The assay can be described thus: Antifungal activity against fluconazole-resistant Candida albicans isolate J38 clinical isolate after 24 hrs by spectrophotometric analysis. The assay is classed as functional. As to conditions: isolate J38, 24 h. An outline of the steps: as §2
The test system of assay [7] is Candida albicans. The assay is described as follows: Antifungal activity against fluconazole-resistant Candida albicans clinical isolate 032 after 24 hrs by spectrophotometric analysis. Conditions: isolate 032, 24 h. The assay is classed as functional. The essentials: as §2
In assay [8] the test system is Candida albicans. The assay can be described thus: Antifungal activity against Candida albicans SC5314 after 24 hrs by spectrophotometric analysis. The assay is classed as functional. Conditions: SC5314, 24 h. An outline of the steps:
as §1

The subject of assay [9] is Candida albicans. The assay can be described thus: Antifungal activity against Candida albicans SC5314 after 48 hrs by spectrophotometric analysis. The class given is functional. Conditions: SC5314, 48 h.
Assay [10] deals with Candida albicans. The assay is described as follows: Antibiofilm activity against Candida albicans SC5314 assessed inhibition of yeast-to-hypha morphological transition at 0.5 ug/ml after 3 hrs. The assay is classed as functional, organism-based. An outline of the steps:
(§3)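 Yeast-to-hypha transition in YPD with 10% (v/v) FBS across compound concentrations; cell morphology photographed after 3 h at 37°C.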

The subject of assay [11] is Candida albicans. The assay is described as follows: Antibiofilm activity against Candida albicans SC5314 assessed inhibition of yeast-to-hypha morphological transition at 0.2 to 2 ug/ml after 3 hrs. The assay is classed as functional, organism-based. An outline of the steps:
as §3

Consider `OC(Cn1cncn1)(Cn1cncn1)c1ccc(F)cc1F` [FLUCONAZOLE], for which the MIC80 (as a rule, the lowest concentration that inhibits either 80% of growth or 80% of the strains tested, depending on the study) with Trichophyton rubrum is 4 mg/L (≈ 13.1 µM); against Cryptococcus neoformans it was 1 mg/L (≈ 3.27 µM); against Candida albicans [1] it was above 64 mg/L; against Aspergillus fumigatus, above 64 mg/L; against Candida albicans [2] it was above 64 mg/L; against Candida albicans [3] it was 2 mg/L (≈ 6.53 µM). For the same molecule, the MIC80 against Candida parapsilosis is 2 mg/L (≈ 6.53 µM); in the assay on Nannizzia gypsea, 32 mg/L (≈ 104 µM); in the assay with Nakaseomyces glabratus, 2 mg/L (≈ 6.53 µM); with Candida albicans [6] it was above 64 mg/L; in the assay on Candida albicans [7] it was above 64 mg/L; in the assay on Candida albicans [8], 0.25 mg/L (≈ 0.816 µM). The result with Candida albicans [4] was Active. In the assay on Candida albicans [5], the inhibition (usually the change of the read-out against control, counted positive when it falls) at 1024 µg/mL was 60%.
As for `Cc1cnc2c(c1)C(=O)c1sc([N+](=O)[O-])cc1C2=O`, the MIC80 was 1 mg/L (≈ 3.65 µM) in the assay on Trichophyton rubrum; 0.5 mg/L (≈ 1.82 µM) in the assay on Cryptococcus neoformans; 0.5 mg/L (≈ 1.82 µM) against Candida albicans [9]; 2 mg/L (≈ 7.29 µM) against Aspergillus fumigatus; 1 mg/L (≈ 3.65 µM) against Candida parapsilosis; 0.5 mg/L (≈ 1.82 µM) in the assay on Nannizzia gypsea. Besides, the values for the MIC80 in the assay with Nakaseomyces glabratus and against Candida albicans [8] were 1 mg/L (≈ 3.65 µM) and 0.5 mg/L (≈ 1.82 µM), respectively. Besides, the outcome in the assay with Candida albicans [10] was Active. In the assay with Candida albicans [11], the inhibition entry is “inactive”.
Turning to `Cc1cnc2c(c1C)C(=O)c1sc([N+](=O)[O-])cc1C2=O`, the MIC80 was 0.5 mg/L (≈ 1.73 µM) against Trichophyton rubrum; 0.5 mg/L (≈ 1.73 µM) in the assay with Cryptococcus neoformans; 4 mg/L (≈ 13.9 µM) against Candida albicans [9]; 1 mg/L (≈ 3.47 µM) in the assay with Aspergillus fumigatus; 0.5 mg/L (≈ 1.73 µM) in the assay with Candida parapsilosis; 1 mg/L (≈ 3.47 µM) in the assay with Nannizzia gypsea. The MIC80 came out at 1 mg/L (≈ 3.47 µM) in the assay on Nakaseomyces glabratus and 0.25 mg/L (≈ 0.867 µM) with Candida albicans [8]. Moreover, the outcome in the assay on Candida albicans [10] was Active. Further, the inhibition result in the assay with Candida albicans [11] is “inactive”.
On to `Cc1cc[n+]([O-])c2c1C(=O)c1sc([N+](=O)[O-])cc1C2=O`, for which the MIC80 in the assay on Trichophyton rubrum was 8 mg/L (≈ 27.6 µM); with Cryptococcus neoformans it was 4 mg/L (≈ 13.8 µM); in the assay with Aspergillus fumigatus, above 64 mg/L; in the assay with Candida parapsilosis, 32 mg/L (≈ 110 µM); in the assay on Nannizzia gypsea, 4 mg/L (≈ 13.8 µM); against Nakaseomyces glabratus, 64 mg/L (≈ 220 µM). In the assay on Candida albicans [8], the MIC80 worked out at 8 mg/L (≈ 27.6 µM).
On to `O=C1c2ccccc2-c2nccc3ccnc1c23` [SAMPANGINE], for which the MIC80 was 16 mg/L (≈ 68.9 µM) in the assay on Trichophyton rubrum; 2 mg/L (≈ 8.61 µM) in the assay on Cryptococcus neoformans; 16 mg/L (≈ 68.9 µM) with Aspergillus fumigatus; 4 mg/L (≈ 17.2 µM) with Candida parapsilosis; above 64 mg/L against Nannizzia gypsea; 16 mg/L (≈ 68.9 µM) against Nakaseomyces glabratus. In the assay on Candida albicans [8], this molecule had an MIC80 of 0.5 mg/L (≈ 2.15 µM).
Consider `Cc1ccnc2c1C(=O)c1sc([N+](=O)[O-])cc1C2=O`, for which the MIC80 against Trichophyton rubrum amounted to 0.5 mg/L (≈ 1.82 µM); in the assay with Cryptococcus neoformans it was 0.5 mg/L (≈ 1.82 µM); against Aspergillus fumigatus, 2 mg/L (≈ 7.29 µM); against Candida parapsilosis it was 1 mg/L (≈ 3.65 µM); in the assay with Nannizzia gypsea, 2 mg/L (≈ 7.29 µM); against Nakaseomyces glabratus, 1 mg/L (≈ 3.65 µM). This molecule also showed an MIC80 with Candida albicans [8] of 0.25 mg/L (≈ 0.912 µM).
`CCCCc1ccnc2c1C(=O)c1sc([N+](=O)[O-])cc1C2=O`: the MIC80 is 4 mg/L (≈ 12.6 µM) with Trichophyton rubrum; 0.5 mg/L (≈ 1.58 µM) in the assay on Cryptococcus neoformans; 64 mg/L (≈ 202 µM) in the assay on Aspergillus fumigatus; 1 mg/L (≈ 3.16 µM) against Candida parapsilosis; 2 mg/L (≈ 6.32 µM) against Nannizzia gypsea; 4 mg/L (≈ 12.6 µM) in the assay with Nakaseomyces glabratus. Besides, in the assay with Candida albicans [8], the MIC80 amounted to 1 mg/L (≈ 3.16 µM).
`O=C1c2cc([N+](=O)[O-])sc2C(=O)c2cccnc21`: the MIC80 was found to be 0.5 mg/L (≈ 1.92 µM) with Trichophyton rubrum; 0.5 mg/L (≈ 1.92 µM) against Cryptococcus neoformans; 1 mg/L (≈ 3.84 µM) in the assay with Aspergillus fumigatus; 2 mg/L (≈ 7.69 µM) in the assay with Candida parapsilosis; 0.5 mg/L (≈ 1.92 µM) with Nannizzia gypsea; 1 mg/L (≈ 3.84 µM) with Nakaseomyces glabratus. This molecule gave an MIC80 against Candida albicans [8] of 0.5 mg/L (≈ 1.92 µM).
With `CCCc1cnc2c(c1)C(=O)c1sc([N+](=O)[O-])cc1C2=O`, the MIC80 was found to be 1 mg/L (≈ 3.31 µM) against Trichophyton rubrum; 0.5 mg/L (≈ 1.65 µM) in the assay with Cryptococcus neoformans; 4 mg/L (≈ 13.2 µM) in the assay with Aspergillus fumigatus; 4 mg/L (≈ 13.2 µM) against Candida parapsilosis; 1 mg/L (≈ 3.31 µM) against Nannizzia gypsea; 4 mg/L (≈ 13.2 µM) against Nakaseomyces glabratus. For the same molecule, the MIC80 against Candida albicans [8] is 2 mg/L (≈ 6.62 µM).
Regarding `Cc1ccnc2c1C(=O)C1=C(OC(C)(C)C1)C2=O`, the MIC80 was 64 mg/L (≈ 263 µM) against Trichophyton rubrum; above 64 mg/L with Cryptococcus neoformans; 64 mg/L (≈ 263 µM) in the assay on Aspergillus fumigatus; above 64 mg/L against Candida parapsilosis; above 64 mg/L against Nannizzia gypsea; 16 mg/L (≈ 65.8 µM) against Nakaseomyces glabratus. This molecule also displayed an MIC80 in the assay with Candida albicans [8] above 64 mg/L.
Turning to `CCCCc1cnc2c(c1)C(=O)c1sc([N+](=O)[O-])cc1C2=O`, the MIC80 was found to be 1 mg/L (≈ 3.16 µM) against Trichophyton rubrum; 0.5 mg/L (≈ 1.58 µM) with Cryptococcus neoformans; 4 mg/L (≈ 12.6 µM) with Aspergillus fumigatus; 4 mg/L (≈ 12.6 µM) in the assay with Candida parapsilosis; 1 mg/L (≈ 3.16 µM) against Nannizzia gypsea; 4 mg/L (≈ 12.6 µM) against Nakaseomyces glabratus. In the assay with Candida albicans [8], the MIC80 was 2 mg/L (≈ 6.32 µM).
